{"source": "paper PMC9521027", "about": "(ACS Omega, 2022)", "key": {"URAT1 K393R mutant [1]": {"target": "T1, URAT1 K393R mutant (Homo sapiens, UniProt Q96S37, K393R)", "T1 sequence (Q96S37 1-553 K393R)": "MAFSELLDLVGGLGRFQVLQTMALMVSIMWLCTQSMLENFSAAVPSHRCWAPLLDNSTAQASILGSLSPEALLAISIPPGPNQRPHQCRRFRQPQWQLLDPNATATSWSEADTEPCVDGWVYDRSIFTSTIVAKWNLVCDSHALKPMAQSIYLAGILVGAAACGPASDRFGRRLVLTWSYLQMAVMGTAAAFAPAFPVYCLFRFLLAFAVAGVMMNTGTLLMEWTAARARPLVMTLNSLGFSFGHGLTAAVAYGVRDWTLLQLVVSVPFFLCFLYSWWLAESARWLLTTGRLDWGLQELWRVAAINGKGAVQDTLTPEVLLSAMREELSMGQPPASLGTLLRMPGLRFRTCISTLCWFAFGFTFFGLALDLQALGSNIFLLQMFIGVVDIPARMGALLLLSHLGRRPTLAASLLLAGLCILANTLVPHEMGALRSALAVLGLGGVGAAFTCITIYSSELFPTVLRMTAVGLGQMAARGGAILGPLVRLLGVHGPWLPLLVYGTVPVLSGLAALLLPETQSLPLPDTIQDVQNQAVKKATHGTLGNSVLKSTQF", "assay": "14C-uric acid uptake assay in transfected HEK293 cells", "type": "cell-based", "settings": "K393R, HEK293 cells"}, "URAT1 K393A mutant [2]": {"target": "T2, URAT1 K393A mutant (Homo sapiens, UniProt Q96S37, K393A)", "T2 sequence (Q96S37 1-553 K393A)": "T1 sequence (Q96S37 1-553 K393R) with R393A", "assay": "14C-uric acid uptake assay in transfected HEK293 cells", "type": "cell-based", "settings": "K393A, HEK293 cells"}, "URAT1 K393E mutant [3]": {"target": "T3, URAT1 K393E mutant (Homo sapiens, UniProt Q96S37, K393E)", "T3 sequence (Q96S37 1-553 K393E)": "T1 sequence (Q96S37 1-553 K393R) with R393E", "assay": "14C-uric acid uptake assay in transfected HEK293 cells", "type": "cell-based", "settings": "K393E, HEK293 cells"}, "URAT1 WT [4]": {"target": "T4, URAT1 WT (Homo sapiens, UniProt Q96S37)", "T4 sequence (Q96S37 1-553)": "T1 sequence (Q96S37 1-553 K393R) with R393K", "assay": "Saturation kinetic experiment of 14C-uric acid uptake", "type": "cell-based", "settings": "wild-type group"}, "URAT1 WT [5]": {"target": "T4, URAT1 WT", "assay": "Competitive inhibition test of unlabeled uric acid on 14C-uric acid uptake", "type": "cell-based"}, "URAT1 K393R mutant [6]": {"target": "T1, URAT1 K393R mutant", "assay": "Competitive inhibition test of unlabeled uric acid on 14C-uric acid uptake", "type": "cell-based"}, "URAT1 K393A mutant [7]": {"target": "T2, URAT1 K393A mutant", "assay": "14C-uric acid binding assay with membrane protein", "settings": "2.5 μg membrane protein, 25 μM 14C-uric acid, 30 min", "in_short": "(§1)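 Membranes came from HEK293 cells transiently transfected (Lipofectamine 3000) with sequence-confirmed site-directed K393 mutant hURAT1 plasmids; control membranes came from cells transfected with pECFP empty vector. Cells were harvested in ice-cold 25 mM HEPES pH 7.3 with 125 mM sodium gluconate, and membranes were extracted with a kit. Protein was incubated at room temperature, then rapid-filtered, washed with ice-cold DPBS, dissolved in 0.1 M NaOH and scintillation-counted. n = 3, mean ± SD.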"}, "URAT1 K393E mutant [8]": {"target": "T3, URAT1 K393E mutant", "assay": "14C-uric acid binding assay with membrane protein", "settings": "2.5 μg membrane protein, 25 μM 14C-uric acid, 30 min", "in_short": "as §1"}}, "note": "Numbering of substitutions follows the chain as printed."}
{"smiles": "O=c1[nH]c(=O)c2[nH]c(=O)[nH]c2[nH]1", "note": "[uric acid]", "values": [{"measurement": "14C-uric acid transport compared with WT", "setting": "URAT1 K393R mutant [1]", "result": "no reduction"}, {"measurement": "14C-urate transport capacity lost compared with WT", "setting": "URAT1 K393A mutant [2]", "result": "70–80%"}, {"measurement": "14C-urate transport capacity lost compared with WT", "setting": "URAT1 K393E mutant [3]", "result": "70–80%"}, {"measurement": "Vmax", "setting": "URAT1 WT [4]", "result": 654.12, "unit": "µM"}, {"measurement": "IC50", "setting": "URAT1 WT [5]", "result": "115 ± 6.36", "unit": "µM"}, {"measurement": "IC50", "setting": "URAT1 K393R mutant [6]", "result": "113 ± 10.1", "unit": "µM"}, {"measurement": "14C-uric acid binding compared with WT", "setting": "URAT1 K393A mutant [7]", "result": "significant loss"}, {"measurement": "14C-uric acid binding compared with WT", "setting": "URAT1 K393E mutant [8]", "result": "significant loss"}]}
